Bioassay records (PubChem)
T cruzi growth-1: T. cruzi intracellular proliferation inhibitors, primary screen, cell-based, beta-gal Tulahuen parasites, NIH3T3 host, luminescence | T. cruzi beta-gal in NIH3T3, GalScreen luminescence, 90 h | inhibition, % at 8.34 µM | actives 5.9% (n = 77,000) | AID 624255, 2012;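 active means mean inhibition above about 93%, with at least 55% of replicates each passing it, limit read from the data, passing the limit was not always enough; inconclusive means only one of those two conditions holds; inactive means neither condition holds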
KDM4C inh: inhibitors of GASC-1 (KDM4C) histone demethylase, primary screen, biochemical, single concentration HTS. inhibition, % at 12.5 µM. actives 0.15% (n = 96,000). Lysine-specific demethylase 4C (Homo sapiens), Q9H3R0. GST-KDM4C 2-372, H3K9me3 peptide, LANCE TR-FRET;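 active means mean replicate inhibition above about 25%, with at least 55% of replicates also reaching it, limit read from the data, passing the limit was not always enough; inconclusive means only one of those two conditions met; inactive means neither condition met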
Target sequence (Q9H3R0 2-372 limits assumed): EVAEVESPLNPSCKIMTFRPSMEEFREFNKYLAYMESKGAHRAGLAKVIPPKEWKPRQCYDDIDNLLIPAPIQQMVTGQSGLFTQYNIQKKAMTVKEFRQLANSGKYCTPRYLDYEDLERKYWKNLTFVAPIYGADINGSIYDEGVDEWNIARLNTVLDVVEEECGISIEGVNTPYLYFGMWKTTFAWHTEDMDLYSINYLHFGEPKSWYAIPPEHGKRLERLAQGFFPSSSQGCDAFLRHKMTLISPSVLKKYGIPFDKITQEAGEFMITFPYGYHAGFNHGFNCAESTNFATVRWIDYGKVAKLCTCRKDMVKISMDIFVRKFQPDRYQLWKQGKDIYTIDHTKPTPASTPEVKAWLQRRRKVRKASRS
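Material: GST-tagged GASC-1 (JMJD2C) catalytic fragment, aa 2-372. Input: enzyme final amount 10 nM. Medium: HEPES buffer, pH 7.5, plus ascorbate. Reagent: H3K9me3 peptide substrate, Fe(II), 2-oxoglutarate. Doses: single dose. Times: reaction 30 min RT, detection step 1 h RT. Measured by: LANCE TR-FRET. Evaluation: Fall in 671/618 emission ratio as inhibition.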
IDH1 mut inh: inhibitors of IDH1 R132H reductase, primary screen, biochemical, plate reader, single point; inhibition, % at 10 µM; actives 0.18% (n = 70,000); AID 624101, 2012; diaphorase/resazurin fluorescence, 60 min; in the data active means inhibition above about 34%; inconclusive means no clear call, values can overlap the other calls; inactive means below about 11%;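 further: 0% = DMSO and 100% = no enzyme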
T cruzi growth-2: T. cruzi intracellular proliferation inhibitors, confirmation, cell-based, NIH3T3 host, beta-gal parasite, luminescence, cherry-pick | shares compounds with T cruzi growth-1 | T. cruzi beta-gal in NIH3T3, GalScreen luminescence, 90 h | inhibition, % at 8.35 µM | actives 72% (n = 5,600) | AID 651739, 2012;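 active means mean replicate inhibition above about 95% and at least 55% of replicates individually reaching it, limit read from the data; inconclusive means only one of the two criteria is met; inactive means neither criterion is met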
T cruzi growth-3: inhibitors of intracellular T. cruzi replication, confirmation, NIH3T3 host cells, beta-gal parasites, cherry-pick, set 2; shares compounds with T cruzi growth-1; T. cruzi beta-gal in NIH3T3, GalScreen luminescence, 90 h; inhibition, % at 2.09 µM; actives 21% (n = 5,600); AID 651740, 2012;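 active means mean inhibition above about 95%, with at least 55% of replicates also reaching it, limit read from the data; inconclusive means meets just one of the two conditions; inactive means meets neither condition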;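 further: plate controls were neutral control median for no effect and positive control median for full effect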
NIH3T3 tox: cytotoxicity in mouse NIH/3T3 fibroblasts, confirmation, cytotoxicity control for T. cruzi proliferation inhibitor project, cell-based, cherry-pick, single point. shares compounds with T cruzi growth-1. NIH/3T3 viability, CellTiter-Glo ATP luminescence, 90 h. cytotoxicity (signal decrease), % at 8.35 µM. actives 14% (n = 5,600);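 active means mean signal decrease across replicates above about 35% based on untreated-well scatter, with enough replicates individually passing, limit read from the data; inconclusive means no rule stated though some were filed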;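 further: 0% = median of neutral control wells and 100% = median of positive control wells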
3T3 cytotox 2: NIH/3T3 fibroblast cytotoxicity, confirmation, cytotoxicity control, cell-based, cherry-pick, single point, set 2; inhibition, % at 24.9 µM; AID 651744, 2012; shares compounds with T cruzi growth-1; actives 56% (n = 5,600); NIH/3T3 viability, CellTiter-Glo ATP luminescence, 90 h;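 active means mean loss of cell viability signal at or above a set limit, and enough replicates individually reaching it; inconclusive means meets only the mean limit or only the replicate share; inactive means meets neither condition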;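 further: 0% = median of neutral control wells and 100% = median of positive control wells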
Starred values were filed as active, the others as inactive; ? = inconclusive; / = no result given; ! = not confirmed by another sample. The full list was thinned out, with hits kept by preference.

SMILES	T cruzi growth-1	KDM4C inh	IDH1 mut inh	T cruzi growth-2	T cruzi growth-3	NIH3T3 tox	3T3 cytotox 2
Cn1cnc(S(=O)(=O)N2CCCCN3[C@H](CO)[C@@H](c4ccc(-c5ccc(F)cc5)cc4)[C@H]3C2)c1	-23	0	/	/	/	/	/
Cc1ccc(S(=O)(=O)NC2c3cccc4cccc(c34)C2Sc2nnc(N)s2)cc1 (stereo unspecified)	/	/	0	/	/	/	/
C[C@H](CO)N1C[C@H](C)[C@@H](CN(C)Cc2ccccc2)OCCCC[C@H](C)Oc2ccc(N(C)C)cc2C1=O	100*!	3	-1	32	1	-9	-3
COc1cc2c(cc1OC)N1C(=O)C[C@]34C=CCN5CC[C@@H]2[C@@H](CC3)[C@]514	/	/	0	/	/	/	/
CCc1c(C)sc(NC(=O)COc2ccc(Cl)cc2)c1C(N)=O	/	/	0	/	/	/	/
OCCN(CCO)Cc1ccc(Cl)cc1	/	/	0	/	/	/	/
C[C@@H]1CN([C@H](C)CO)C(=O)c2cc(NS(=O)(=O)c3ccc(Cl)cc3)ccc2O[C@@H](C)CCCCO[C@@H]1CN(C)S(=O)(=O)c1ccc(Cl)cc1	?	-1	/	100*	112*	-13	?
COc1ccc(NC(=O)Nc2ccc3c(c2)C(=O)N([C@H](C)CO)C[C@H](C)[C@@H](CN(C)CC2CCCCC2)OCCCC[C@H](C)O3)cc1	96*	-1	/	105*	112*	24	105*
C[C@@H]1CN([C@H](C)CO)C(=O)c2cc(NC(=O)C3CCCCC3)ccc2O[C@@H]1CN(C)C(=O)Nc1ccc(C(F)(F)F)cc1	-27	-4	3	/	/	/	/
C[C@H](CO)N1C[C@H](C)[C@@H](CN(C)Cc2ccc(C(=O)Nc3ccccc3N)cc2)Oc2ccc(N(C)C)cc2CC1=O	122*	12	-2	102*	92	37*	76*
Cc1noc(C)c1NC(=O)N(C)C[C@H]1Oc2ccc(NC(=O)Nc3cccc4ccccc34)cc2CC(=O)N([C@H](C)CO)C[C@H]1C	-34	-1	-8	/	/	/	/
COc1ccc(CNCCSc2nnnn2C)cc1	/	/	0	/	/	/	/
COC(=O)c1cc(OC)c(OC)cc1NC(=O)COc1cc(C)c(Br)c(C)c1	/	/	2	/	/	/	/
CCS(=O)(=O)Nc1ccc2c(c1)C(=O)N(C)C[C@@H](OC)[C@H](C)CN(Cc1ccccn1)[C@@H](C)CO2	99*	2	0	-25	-32	-6	4
Cc1cccc(-c2ccc([C@@H]3[C@H]4CN(S(=O)(=O)c5cccs5)CCCCN4[C@H]3CO)cc2)c1	98*	0	/	107*	75	25	60*
C[C@@H]1CN([C@@H](C)CO)S(=O)(=O)c2ccc(C3=CCCC3)cc2O[C@@H]1CN(C)Cc1ccccc1F	114*	1	/	99*	110*	-4	104*
Cn1c(SCC(=O)c2ccccc2)nnc1-c1cc2ccccc2o1	/	/	0	/	/	/	/
Cc1ccccc1Cn1cc(NC(=O)C2CC(c3ccc(Cl)cc3)=NO2)cn1 (stereo unspecified)	/	/	0	/	/	/	/
